Measured values as given in ChEMBL document CHEMBL1687901 (J Med Chem, 2011).
In brackets after ≈: the same amount, converted by molar mass.

How the values were obtained:
Assay type in all cases: functional
Klebsiella pneumoniae = experiment: Antibacterial activity against Klebsiella pneumoniae ATCC 13883 by CLSI M07-A8 method
Staphylococcus aureus [1] = experiment: Antibacterial activity against tetracycline-resistant Staphylococcus aureus isolate 158 harboring tet(K) gene by CLSI M07-A8 method
Procedure, shortened: (§1)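 MICs were determined by CLSI broth microdilution in freshly prepared cation-adjusted Mueller Hinton broth, kept at 4 °C before use. Defibrinated horse blood was added as appropriate. Runs met QC ranges for comparator antibiotics with ATCC quality control strains.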

Streptococcus pneumoniae [2] = experiment: Antibacterial activity against Streptococcus pneumoniae ATCC 49619 by CLSI M07-A8 method
Escherichia coli [3] = experiment: Antibacterial activity against tetracycline-resistant Escherichia coli isolate 155 harboring tet(A) gene by CLSI M07-A8 method
Procedure, shortened: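 MICs were determined by CLSI broth microdilution in freshly prepared cation-adjusted Mueller Hinton broth, kept at 4 °C before use. Defibrinated horse blood was added as appropriate. The highest concentration tested was 32 μg/mL. Runs met QC ranges for comparator antibiotics with ATCC quality control strains.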

Staphylococcus aureus [4] = experiment: Antibacterial activity against wild type Staphylococcus aureus Smith ATCC 13709 by CLSI M07-A8 method
Staphylococcus aureus [5] = experiment: Antibacterial activity against tetracycline-resistant Staphylococcus aureus isolate 161 harboring tet(M) gene by CLSI M07-A8 method; procedure, shortened: as §1
Escherichia coli [6] = experiment: Antibacterial activity against Escherichia coli ATCC 25922 by CLSI M07-A8 method
Escherichia coli [7] = experiment: Inhibition of protein synthesis in Escherichia coli S30 extract by coupled transcription/translation assay
Procedure, shortened: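 Coupled transcription/translation used an E. coli S30 extract with a firefly luciferase reporter. Compounds were diluted in water and tested as a three-point titration in duplicate. Reactions ran 1 h at 37 °C and were stopped on ice for 5 min, then luciferase substrate was added and luminescence read. Percent inhibition was calculated against uninhibited controls averaged per plate, and IC50 derived.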

Streptococcus pneumoniae [8] = experiment: Antibacterial activity against tetracycline-resistant Streptococcus pneumoniae isolate 160 harboring tet(M) gene by CLSI M07-A8 method; procedure, shortened: as §1
Staphylococcus aureus [9] = experiment: Antibacterial activity against Staphylococcus aureus ATCC 13709 infected in iv dosed mouse septicemia model assessed as mouse protection after 48 hrs; conditions: ATCC 13709, iv, read-out: PD50
Procedure, shortened: (§2)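 Mice were challenged intraperitoneally with bacteria mixed with 5% mucin. For S. aureus ATCC 13709 (Smith) the inoculum was 2.1 × 10^6 cfu/mouse, and for E. coli ATCC 25922 it was 2.0 × 10^7 cfu/mouse. PD50 in mg/kg was calculated from survival at 48 h.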

Escherichia coli [10] = experiment: Antibacterial activity against Escherichia coli by CLSI M07-A8 method
Staphylococcus aureus [11] = experiment: Antibacterial activity against Staphylococcus aureus by CLSI M07-A8 method
Escherichia coli [12] = experiment: Antibacterial activity against Escherichia coli ATCC 25922 infected in iv dosed mouse septicemia model assessed as mouse protection after 48 hrs; conditions: ATCC 25922, iv, read-out: PD50; procedure, shortened: as §2
Streptococcus pneumoniae [13] = experiment: Antibacterial activity against Streptococcus pneumoniae by CLSI M07-A8 method
Haemophilus influenzae = experiment: Antibacterial activity against Haemophilus influenzae by CLSI M07-A8 method

Structure (SMILES) | MIC (Klebsiella pneumoniae) [µg/mL] | MIC (Staphylococcus aureus [1]) [µg/mL] | MIC (Streptococcus pneumoniae [2]) [µg/mL] | MIC (Escherichia coli [3]) [µg/mL] | MIC (Staphylococcus aureus [4]) [µg/mL] | MIC (Staphylococcus aureus [5]) [µg/mL] | MIC (Escherichia coli [6]) [µg/mL] | IC50 (Escherichia coli [7]) [µg/mL] | MIC (Streptococcus pneumoniae [8]) [µg/mL] | ED50 (Staphylococcus aureus [9]) [mg/kg] | MIC90 (Escherichia coli [10]) [µg/mL] | MIC50 (Staphylococcus aureus [11]) [µg/mL] | MIC90 (Staphylococcus aureus [11]) [µg/mL] | ED50 (Escherichia coli [12]) [mg/kg] | MIC (Streptococcus pneumoniae [13]) [µg/mL] | MIC (Haemophilus influenzae) [µg/mL]
CN(C)[C@@H]1C(O)=C(C(N)=O)C(=O)[C@@]2(O)C(O)=C3C(=O)c4c(O)c(N)nc(Cl)c4C[C@H]3C[C@@H]12 | 0.5 (≈ 1.08 µM) | 8 (≈ 17.2 µM) | 0.016 (≈ 0.0344 µM) | > 32 | 0.016 (≈ 0.0344 µM) | 4 (≈ 8.6 µM) | 0.25 (≈ 0.538 µM) | 1.1 (≈ 2.37 µM) | 4 (≈ 8.6 µM) | – | – | – | – | – | – | –
CN(C)CCCNc1nc(Cl)c2c(c1O)C(=O)C1=C(O)[C@]3(O)C(=O)C(C(N)=O)=C(O)[C@@H](N(C)C)[C@@H]3C[C@@H]1C2.Cl | 16 | 2 | 1 | > 32 | 2 | 8 | 8 | 0.58 | 4 | – | – | – | – | – | – | –
CN(C)CC(C)(C)CNc1nc(F)c2c(c1O)C(=O)C1=C(O)[C@]3(O)C(=O)C(C(N)=O)=C(O)[C@@H](N(C)C)[C@@H]3C[C@@H]1C2.Cl | 2 | 0.5 | 0.5 | 8 | 1 | 2 | 1 | – | 1 | – | – | – | – | – | – | –
CCCc1nc(Cl)c2c(c1O)C(=O)C1=C(O)[C@]3(O)C(=O)C(C(N)=O)=C(O)[C@@H](N(C)C)[C@@H]3C[C@@H]1C2.Cl | 32 | 4 | 1 | > 32 | 1 | 4 | > 32 | – | 4 | – | – | – | – | – | – | –
Cc1nc(Cl)c2c(c1O)C(=O)C1=C(O)[C@]3(O)C(=O)C(C(N)=O)=C(O)[C@@H](N(C)C)[C@@H]3C[C@@H]1C2.Cl | 8 | 16 | 0.5 | > 32 | 2 | 8 | 8 | – | 8 | – | – | – | – | – | – | –
CN(C)[C@@H]1C(O)=C(C(N)=O)C(=O)[C@@]2(O)C(O)=C3C(=O)c4c(O)c(-c5ccccc5)nc(Cl)c4C[C@H]3C[C@@H]12.Cl | > 32 | 1 | 8 | > 32 | 1 | 2 | > 32 | – | 8 | – | – | – | – | – | – | –
CN(C)c1nc(NC(=O)CNC(C)(C)C)c(O)c2c1C[C@H]1C[C@H]3[C@H](N(C)C)C(O)=C(C(N)=O)C(=O)[C@@]3(O)C(O)=C1C2=O.Cl | > 32 | 8 | 4 | > 32 | 16 | 32 | 32 | 0.71 | 4 | – | – | – | – | – | – | –
CCCNc1nc(N(C)C)c2c(c1O)C(=O)C1=C(O)[C@]3(O)C(=O)C(C(N)=O)=C(O)[C@@H](N(C)C)[C@@H]3C[C@@H]1C2.Cl.Cl | > 32 | – | 8 | > 32 | – | > 32 | 32 | 3.4 | > 32 | – | – | – | – | – | – | –
CN(C)[C@@H]1C(O)=C(C(N)=O)C(=O)[C@@]2(O)C(O)=C3C(=O)c4c(O)c(N)nc(F)c4C[C@H]3C[C@@H]12.Cl.Cl | 1 | 8 | 0.063 | > 32 | 0.063 | 2 | 0.25 | 0.93 | 2 | – | – | – | – | – | – | –
Cc1ncc2c(c1O)C(=O)C1=C(O)[C@]3(O)C(=O)C(C(N)=O)=C(O)[C@@H](N(C)C)[C@@H]3C[C@@H]1C2.Cl.Cl | 8 | 32 | 1 | > 32 | 4 | 32 | 8 | – | 16 | – | – | – | – | – | – | –
CCCc1nc(N(C)C)c2c(c1O)C(=O)C1=C(O)[C@]3(O)C(=O)C(C(N)=O)=C(O)[C@@H](N(C)C)[C@@H]3C[C@@H]1C2.Cl.Cl | 16 | 1 | 1 | > 32 | 1 | 2 | 16 | – | 2 | – | – | – | – | – | – | –
CN(C)[C@@H]1C(O)=C(C(N)=O)C(=O)[C@@]2(O)C(O)=C3C(=O)c4c(O)c(NC(=O)CNC(C)(C)C)nc(F)c4C[C@H]3C[C@@H]12.Cl.Cl | 16 | 16 | 2 | > 32 | 4 | 16 | 8 | 0.36 | 8 | – | – | – | – | – | – | –
CCCNc1nc(F)c2c(c1O)C(=O)C1=C(O)[C@]3(O)C(=O)C(C(N)=O)=C(O)[C@@H](N(C)C)[C@@H]3C[C@@H]1C2.Cl.Cl | 8 | 0.25 | 4 | 16 | 0.25 | 2 | 2 | 2.8 | 4 | – | – | – | – | – | – | –
CN(C)[C@@H]1C(O)=C(C(N)=O)C(=O)[C@@]2(O)C(O)=C3C(=O)c4c(cnc(-c5ccccc5)c4O)C[C@H]3C[C@@H]12.Cl.Cl | 32 | 16 | 2 | > 32 | 4 | 8 | 16 | – | 8 | – | – | – | – | – | – | –
CCCNc1nc(Cl)c2c(c1O)C(=O)C1=C(O)[C@]3(O)C(=O)C(C(N)=O)=C(O)[C@@H](N(C)C)[C@@H]3C[C@@H]1C2.Cl.Cl.Cl | 8 | 0.5 | 0.25 | 16 | 0.063 | 1 | – | 5.3 | 4 | – | – | – | – | – | – | –
CN(C)[C@@H]1C(O)=C(C(N)=O)C(=O)[C@@]2(O)C(O)=C3C(=O)c4c(O)c(NC(=O)CNC(C)(C)C)nc(Cl)c4C[C@H]3C[C@@H]12.Cl.Cl.Cl | 8 | 32 | 1 | > 32 | 2 | 32 | 4 | 0.78 | 16 | – | – | – | – | – | – | –
CN(C)c1cc(CNCC(C)(C)C)c(O)c2c1C[C@H]1C[C@H]3[C@H](N(C)C)C(O)=C(C(N)=O)C(=O)[C@@]3(O)C(O)=C1C2=O [OMADACYCLINE] | 2 (≈ 3.59 µM) | 0.25 (≈ 0.449 µM) | 0.031 (≈ 0.0557 µM) | 16 (≈ 28.7 µM) | 0.5 (≈ 0.898 µM) | 2 (≈ 3.59 µM) | 2 (≈ 3.59 µM) | – | 0.125 (≈ 0.225 µM) | – | – | – | – | – | – | –
CN(C)[C@@H]1C(O)=C(C(N)=O)C(=O)[C@@]2(O)C(O)=C3C(=O)c4c(O)cccc4[C@@](C)(O)[C@H]3C[C@@H]12 [TETRACYCLINE] | – | – | 0.25 (≈ 0.563 µM) | > 32 | – | – | – | – | – | 0.35 | > 64 | 0.125 (≈ 0.281 µM) | > 64 | 17 | 0.125 (≈ 0.281 µM) | 0.25 (≈ 0.563 µM)
